Source: ChEMBL document CHEMBL1128505, “On the quantitative structure-activity relationships of meta-substituted (S)-phenylpiperidines, a class of preferential dopamine D2 autoreceptor ligands: modeling of dopamine synthesis and release in vivo by means of partial least squares regression” (1995)

Legend:
[1] = target: D(2) dopamine receptor (Rattus norvegicus) (UniProt P61169); assay: Effect on extracellular DA levels in the striatal region of rat brain.; format: functional, tissue-based
How it was run: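 Awake, freely moving rats; test compound injected subcutaneously, with dose varying by compound. Extracellular striatal DA measured by microdialysis, analysing perfusates collected from implanted probes. The value is the maximum DA level between 20 and 100 min after administration, expressed as percent of saline controls.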

Rattus norvegicus [2] = assay: In vivo effect on DOPA accumulation in limbic and striatal regions of the rat brain without reserpine pretreatment; format: functional, Limbic system; design: unit not given beside the values
[3] = target: D(2) dopamine receptor (Rattus norvegicus) (UniProt P61169); assay: Effect on DOPA accumulation in limbic and striatal regions of reserpine-pretreated rat brains.; format: functional, tissue-based; settings: Brain
Rattus norvegicus [4] = assay: The in vivo effect of the compound (sc injection, 227 umol/kg) on DOPA accumulation in limbic and striatal regions of reserpine-pretreated rat brains.; format: functional, Brain
Rattus norvegicus [5] = assay: The in vivo effect of the compound (sc injection, 50 umol/kg) on DOPA accumulation in limbic and striatal regions of reserpine-pretreated rat brains.; format: functional, Brain
Rattus norvegicus [6] = assay: The in vivo effect of the compound (sc injection, 107 umol/kg) on DOPA accumulation in limbic and striatal regions of reserpine-pretreated rat brains.; format: functional, Brain
How it was run: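 Rats pretreated with reserpine 18 h before subcutaneous test compound, then given the decarboxylase inhibitor NSD 1015. L-DOPA accumulation measured in limbic and striatal brain tissue. The value is the maximum effect, taken at a dose where the dose-response curve had reached maximum, expressed as percent of controls.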

Rattus norvegicus [7] = assay: The in vivo effect of the compound (sc,227uM/kg) on DOPA accumulation in limbic and striatal regions of the rat brain without reserpine pretreatment.; format: functional
How it was run: (§1)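 No reserpine pretreatment. Rats given test compound subcutaneously, then the decarboxylase inhibitor NSD 1015. L-DOPA accumulated in limbic and striatal brain tissue was measured. The value is the maximum effect, selected at a dose where the dose-response curve had reached maximum, expressed as percent of controls.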

Rattus norvegicus [8] = assay: The in vivo effect of the compound (sc,3.7uM/kg) on DOPA accumulation in limbic and striatal regions of the rat brain without reserpine pretreatment.; format: functional; how it was run: as §1

D(2) dopamine receptor (Rattus norvegicus), sequence (P61169 whole entry): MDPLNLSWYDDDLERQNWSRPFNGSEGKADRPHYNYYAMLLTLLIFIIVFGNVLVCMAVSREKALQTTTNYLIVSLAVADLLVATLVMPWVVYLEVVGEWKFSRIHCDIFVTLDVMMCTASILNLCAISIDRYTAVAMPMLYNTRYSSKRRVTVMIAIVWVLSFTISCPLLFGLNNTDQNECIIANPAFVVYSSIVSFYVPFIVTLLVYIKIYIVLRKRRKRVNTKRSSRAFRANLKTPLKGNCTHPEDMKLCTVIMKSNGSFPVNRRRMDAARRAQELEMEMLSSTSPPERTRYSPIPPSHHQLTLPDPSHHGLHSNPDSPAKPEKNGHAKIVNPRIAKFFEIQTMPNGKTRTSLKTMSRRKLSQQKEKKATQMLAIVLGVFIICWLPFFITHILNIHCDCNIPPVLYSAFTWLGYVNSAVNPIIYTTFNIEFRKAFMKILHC

Row | SMILES | Activity [1] | DOPA accumulation [3] | further results
1 | CCN1CCC[C@@H](c2cccc(OS(=O)(=O)C(F)(F)F)c2)C1 | 143 |  | DOPA accumulation (Rattus norvegicus [2]): 286
2 | CCCc1cccc([C@@H]2CCCN(CCC)C2)c1 |  | 62 | DOPA accumulation (Rattus norvegicus [2]): 190
3 | C#Cc1cccc([C@@H]2CCCN(CCC)C2)c1 | 270 |  | 
4 | CCCN1CCC[C@@H](c2cccc(OC)c2)C1 |  | 66 | 
5 | CCCCN1CCC[C@@H](c2cccc(OS(=O)(=O)C(F)(F)F)c2)C1 |  |  | DOPA accumulation (Rattus norvegicus [2]): 234
6 | C=CCN1CCC[C@@H](c2ccccc2)C1 | 364 |  | 
7 | CCCN1CCC[C@@H](c2cccc(O)c2)C1 [PRECLAMOL] | 400 |  | DOPA accumulation (Rattus norvegicus [4]): 30
8 | CCCN1CCC[C@@H](c2cccc(C=O)c2)C1 |  | 83 | 
9 | CCCN1CCC[C@@H](c2cccc(C#N)c2)C1 | 411 | 105 | 
10 | C=CCN1CCC[C@@H](c2cccc(C#N)c2)C1 | 593 | 85 | 
11 | CCCN1CCC[C@@H](c2cccc(-c3ccsc3)c2)C1 | 106 |  | 
12 | CN1CCC[C@@H](c2cccc(OS(=O)(=O)C(F)(F)F)c2)C1 |  |  | DOPA accumulation (Rattus norvegicus [2]): 157
13 | CCC(C)N1CCC[C@@H](c2cccc(C#N)c2)C1 (some centres not stated) | 282 |  | 
14 | CCCN1CCC[C@@H](c2cccc(CC#N)c2)C1 |  | 57 | 
15 | CCCN1CCC[C@@H](c2cccc(SC)c2)C1 |  |  | DOPA accumulation (Rattus norvegicus [5]): 92
16 | CCCN1CCC[C@@H](c2cccc(C(C)=O)c2)C1 | 196 | 73 | 
17 | CCCN1CCC[C@@H](c2cccc(S(C)(=O)=O)c2)C1 | 293 | 95 | 
18 | CN1CCC[C@@H](c2cccc(O)c2)C1 |  |  | DOPA accumulation (Rattus norvegicus [6]): 20; DOPA accumulation (Rattus norvegicus [7]): 51
19 | CCCCN1CCC[C@@H](c2cccc(C#N)c2)C1 |  |  | DOPA accumulation (Rattus norvegicus [5]): 71
20 | CCCCN1CCC[C@@H](c2cccc(O)c2)C1 |  |  | DOPA accumulation (Rattus norvegicus [6]): 22; DOPA accumulation (Rattus norvegicus [8]): 86
21 | CCN1CCC[C@@H](c2cccc(C#N)c2)C1 | 223 |  | 
22 | CCCN1CCC[C@@H](c2cccc(OS(C)(=O)=O)c2)C1 | 239 | 92 | DOPA accumulation (Rattus norvegicus [2]): 249
23 | CC(C)N1CCC[C@@H](c2cccc(O)c2)C1 | 56 | 18 | DOPA accumulation (Rattus norvegicus [2]): 47
24 | Oc1cccc([C@@H]2CCCN(CCc3ccccc3)C2)c1 |  |  | DOPA accumulation (Rattus norvegicus [6]): 22; DOPA accumulation (Rattus norvegicus [8]): 37
25 | CCCN1CCC[C@@H](c2ccccc2)C1 | 543 |  | DOPA accumulation (Rattus norvegicus [5]): 65; DOPA accumulation (Rattus norvegicus [2]): 140
26 | CCCN1CCC[C@@H](c2cccc(N)c2)C1 |  | 91 | 
27 | CCCN1CCC[C@@H](c2cccc(CO)c2)C1 | 191 | 50 | 
28 | CCCN1CCC[C@@H](c2cccc(Br)c2)C1 | 372 | 101 | 
29 | Oc1cccc([C@@H]2CCCNC2)c1 |  |  | DOPA accumulation (Rattus norvegicus [7]): 44
